Measured values as given in ChEMBL document CHEMBL3108731, “A development of chimeric VEGFR2 TK inhibitor based on two ligand conformers from PDB: 1Y6A complex--medicinal chemistry consequences of a TKs analysis” (Eur J Med Chem, 2014).
pIC50: −log10 of the molar value. Values belong to the compound of their own block, whether it stands above or below them. Calls of active or inactive are those of the source. No cut-off for these calls is given here.

Legend:
[1] = biological target: Vascular endothelial growth factor receptor 2 (Homo sapiens, UniProt P35968); experiment: Inhibition of GST-tagged recombinant human VEGFR2 expressed in Sf9 cells by radiometric assay; format: cell-based
[2] = Antiproliferative activity against human HT1080 cells after 3 days by MTT assay; format: functional, cell-based; conditions: HT-1080, 72 h
Procedure, shortened: (§1)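 MTT dye-reduction assay: 3×10^3 BAE or 2×10^3 tumour cells in their own growth media were given serial dilutions of compound for 3 days at 37 °C, 5% CO2. MTT (5 mg/ml stock in PBS) was added for 4 h, and formazan was dissolved in 0.04 N HCl/2-propanol and read at 550 nm. IC50 is the concentration giving 50% survival; values are mean ± S.D. of at least three experiments in triplicate.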

[3] = system: HT-29; experiment: Antiproliferative activity against human HT-29 cells after 3 days by MTT assay; format: functional, cell-based; conditions: HT-29, 72 h; procedure, shortened: as §1
[4] = system: MDA-MB-231; experiment: Antiproliferative activity against human MDA-MB-231 cells after 3 days by MTT assay; format: functional, cell-based; conditions: MDA-MB-231, 72 h; procedure, shortened: as §1
[5] = species on record: Danio rerio; experiment: Antiangiogenic activity in zebrafish embryo assessed as inhibition of intersegmental blood vessel growth at 10 uM up to 24 hrs by GFP assay; format: functional, organism-based
Procedure, shortened: (§2)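 Embryos of transgenic Zebrafish line TG(fli1:EGFP)y1 were used; a fli-1 promoter drives GFP expression in the endothelium. Embryos were incubated with different compound concentrations, and angiogenesis was assessed by live fluorescence imaging. Data are the percentage of treated embryos showing inhibited angiogenesis.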

[6] = system: BAEC; experiment: Antiangiogenic activity in BAEC assessed as inhibition of cell migration to extracellular matrix at 1 uM after 7 hrs by wound-healing assay; format: functional; conditions: Bos taurus
Procedure, shortened: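 Confluent BAEC monolayers were wounded with a pipette tip to give one 1 mm-wide acellular lane. After washing, cells received complete medium without or with compound. The same fields were photographed at 0 and 7 h. Regrowth into the cell-free area was expressed as % recovered area, mean ± SD, n = 3.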

[7] = species on record: Danio rerio; experiment: Toxicity in zebrafish embryo up to 24 hrs by GFP assay; format: organism-based; conditions: in vivo
[8] = species on record: Danio rerio; experiment: Antiangiogenic activity in zebrafish embryo at 5 uM up to 24 hrs by GFP assay; format: functional; procedure, shortened: as §2
[9] = system: HL-60; experiment: Antiproliferative activity against human HL60 cells after 3 days by MTT assay; format: functional, cell-based; conditions: HL-60, 72 h; procedure, shortened: as §1
[10] = system: BAEC; experiment: Antiangiogenic activity in BAEC assessed as inhibition of capillary tube formation after 7 hrs by matrigel assay; format: functional; conditions: Bos taurus
Procedure, shortened: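 BAE cells (5×10^4 per well) in DMEM were seeded on Matrigel (about 10.5 mg/mL) that had polymerized at 37 °C for at least 30 min. Cells were given compound at several amounts and kept at 37 °C, 5% CO2 for 7 h. Cord/tube formation was viewed at 200×. Each concentration was run in duplicate and scored by two independent observers.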

[11] = system: BAEC; experiment: Induction of apoptosis in BAEC assessed as chromatin condensation at 0.5 to 1 uM after 14 hrs by Hoechst staining; format: functional; conditions: Bos taurus
Procedure, shortened: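 Subconfluent BAE cells on chamber slides were treated for 14 h with the indicated concentrations in complete medium. Cells were then PBS-washed, formalin-fixed and stained with Hoechst for 2 min. Nuclear morphology (chromatin condensation) was examined by fluorescence microscopy.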

[12] = Antiproliferative activity against BAEC after 3 days by MTT assay; format: functional; conditions: Bos taurus, 72 h; procedure, shortened: as §1
[13] = species on record: Danio rerio; experiment: Antiangiogenic activity in zebrafish embryo at 20 uM up to 24 hrs by GFP assay; format: functional; procedure, shortened: as §2
[14] = species on record: Danio rerio; experiment: Antiangiogenic activity in zebrafish embryo at 10 uM up to 24 hrs by GFP assay; format: functional; procedure, shortened: as §2
[15] = system: U2OS; experiment: Antiproliferative activity against human U2OS cells after 3 days by MTT assay; format: functional, cell-based; conditions: 72 h; procedure, shortened: as §1
[16] = species on record: Danio rerio; experiment: Antiangiogenic activity in zebrafish embryo up to 24 hrs by GFP assay; format: functional, organism-based; procedure, shortened: as §2

Sequence of Vascular endothelial growth factor receptor 2 (P35968 whole entry): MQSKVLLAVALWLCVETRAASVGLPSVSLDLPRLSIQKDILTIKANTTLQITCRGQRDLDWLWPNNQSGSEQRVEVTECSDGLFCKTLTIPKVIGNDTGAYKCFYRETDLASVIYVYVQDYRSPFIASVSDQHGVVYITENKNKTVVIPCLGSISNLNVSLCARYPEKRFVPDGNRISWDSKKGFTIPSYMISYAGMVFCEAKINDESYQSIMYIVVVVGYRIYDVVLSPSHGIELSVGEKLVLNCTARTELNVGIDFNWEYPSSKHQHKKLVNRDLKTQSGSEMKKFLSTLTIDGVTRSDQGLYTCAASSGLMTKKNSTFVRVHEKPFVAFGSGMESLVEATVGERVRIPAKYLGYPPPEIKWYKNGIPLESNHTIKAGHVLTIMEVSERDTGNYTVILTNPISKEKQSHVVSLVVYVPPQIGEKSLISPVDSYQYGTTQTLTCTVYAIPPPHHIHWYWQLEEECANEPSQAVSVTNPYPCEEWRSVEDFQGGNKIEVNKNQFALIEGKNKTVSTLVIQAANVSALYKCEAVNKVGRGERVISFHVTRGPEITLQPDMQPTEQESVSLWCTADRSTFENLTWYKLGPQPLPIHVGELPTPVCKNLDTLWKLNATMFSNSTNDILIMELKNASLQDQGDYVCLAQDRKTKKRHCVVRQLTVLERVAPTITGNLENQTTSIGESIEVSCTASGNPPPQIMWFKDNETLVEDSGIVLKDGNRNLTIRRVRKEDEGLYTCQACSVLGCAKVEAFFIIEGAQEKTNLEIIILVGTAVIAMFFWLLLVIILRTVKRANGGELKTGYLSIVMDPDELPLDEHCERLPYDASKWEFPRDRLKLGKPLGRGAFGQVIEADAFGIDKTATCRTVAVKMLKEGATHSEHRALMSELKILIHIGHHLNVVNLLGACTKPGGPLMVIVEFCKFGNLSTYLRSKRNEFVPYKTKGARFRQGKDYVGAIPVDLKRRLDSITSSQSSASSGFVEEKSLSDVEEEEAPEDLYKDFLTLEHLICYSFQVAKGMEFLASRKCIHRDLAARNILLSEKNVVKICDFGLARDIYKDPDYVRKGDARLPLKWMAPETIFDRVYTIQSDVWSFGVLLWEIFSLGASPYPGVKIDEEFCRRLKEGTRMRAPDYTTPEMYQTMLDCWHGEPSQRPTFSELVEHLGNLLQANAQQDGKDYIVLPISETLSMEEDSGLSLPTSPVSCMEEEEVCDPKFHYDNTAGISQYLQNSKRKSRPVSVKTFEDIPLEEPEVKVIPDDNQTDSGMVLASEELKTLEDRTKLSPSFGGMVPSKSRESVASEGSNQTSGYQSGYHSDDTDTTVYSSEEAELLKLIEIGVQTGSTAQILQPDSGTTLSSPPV

pIC50 [1]: 6.77
Structure (SMILES): CCS(=O)(=O)c1ccc(OC)c(Nc2ncc(-c3cc(-c4cccnc4)cc(-c4cccnc4)c3)o2)c1

pIC50 [1]: 7.29
Structure (SMILES): CCS(=O)(=O)c1ccc(OC)c(Nc2ncc(-c3cc(-c4cccnc4)cc(-c4ccccn4)c3)o2)c1

pIC50 [3]: 4.82
pIC50 [4]: 5.40
pIC50 [9]: 4.75
pIC50 [1]: 7.82
pIC50 [15]: 5.69
Structure (SMILES): CCS(=O)(=O)c1ccc(OC)c(Nc2ncc(-c3cc(-c4ccccn4)cc(-c4ccccn4)c3)o2)c1
pIC50 [2]: 5.61
inhibition [5]: Active
inhibition [6]: Active
Activity [7]: Non-toxic
inhibition (INH) [8]: 7%
inhibition [10]: Dose-dependent effect
Activity [11]: Active
pIC50 [12]: 6.43
inhibition (INH) [13]: 87%
inhibition (INH) [14]: 53%
inhibition [16]: Dose-dependent effect

pIC50 [1]: 6.69
Structure (SMILES): CCS(=O)(=O)c1ccc(OC)c(Nc2ncc(-c3cc(Br)cc(-c4ccccn4)c3)o2)c1
